Published values collected from several papers.
Observed: cell growth or viability

| SMILES | cell line | technique | tested at | time | measurement | result |
| --- | --- | --- | --- | --- | --- | --- |
| COc1c2ccoc2cc2oc(=O)ccc12 | HCT-116 | WST-1 |  | 48 h | IC50 | 29000 nM |
| COc1cc2c(c3c1C(=O)C[C@@H](c1ccccc1)O3)[C@H]1[C@@H](O2)OC(C)(C)[C@@H]1OC(C)=O | Raji | MTS |  | 72 h | IC50 | > 10000 nM |
| C=CC(=O)Nc1cc(Nc2nccc(-c3cn(C)c4ccccc34)n2)c(OC)cc1N(C)CCN(C)C | PC-9 |  |  | 72 h | IC50 | 8 nM |
| CC[C@@]1(OC(=O)[C@H](C)N)C(=O)OCc2c1cc1n(c2=O)Cc2cc3cc4c(cc3nc2-1)OCO4 | HCT-116 | MTT |  |  | IC50 | 80 nM |
| Cc1cc(N(CCO)CCO)ccc1C(=O)O | SN12K1 |  |  |  | IC50 | > 10 µg/mL |
| N.N.[Cl][Pt][Cl] | HCT-116 |  |  | 24 h | IC50 | 35600 nM |
| Cc1cccc2[nH]cc(CNCC3(N4CCCC4)COC3)c12 | U-87 MG |  | 30 µM | 48 h | viability | 52.5% |
| CC1=C(O)C(=O)C=C2C1=CC=C1[C@@]2(C)CC[C@@]2(C)[C@@H]3C[C@](C)(C(=O)OCCCn4cc(C=O)c5ccccc54)CC[C@]3(C)CC[C@]12C | AGS | MTT |  | 48 h | IC50 | 320 nM |
| CC[C@@]1(OC(=O)[C@@H]2CCCN2)C(=O)OCc2c1cc1n(c2=O)Cc2cc3cc4c(cc3nc2-1)OCO4 | HCT-116 | MTT |  |  | IC50 | 125 nM |
| CC(C)C[C@@H]1NC(=O)[C@H](Cc2ccccc2)NC(=O)[C@H](CCCCN)NC(=O)[C@H](CC(C)C)NC(=O)[C@H](C(C)C)NC1=O | HCT-116 | thymidine uptake | 10 µM | 72 h | inhibition | 0% |
| CC[C@@]1(OC(=O)C(C)c2cccc(C(=O)c3ccccc3)c2)C(=O)OCc2c1cc1n(c2=O)Cc2cc3cc4c(cc3nc2-1)OCO4 (some centres unmarked) | HCT-116 | MTT |  |  | IC50 | 302 nM |
| Cc1ccc2c(CNCC3(N4CCCC4)COC3)c[nH]c2c1 | U-87 MG |  | 30 µM | 48 h | viability | 27.6% |
| CC[C@H](C)[C@H](N)C(=O)O[C@]1(CC)C(=O)OCc2c1cc1n(c2=O)Cc2cc3cc4c(cc3nc2-1)OCO4 | HCT-116 | MTT |  |  | IC50 | 64 nM |
| CN[C@@H]1C[C@H]2O[C@@](C)([C@@H]1OC)n1c3ccccc3c3c4c(c5c6ccccc6n2c5c31)C(=O)NC4 | SHP77 | MTT |  |  | IC50 | 16 nM |
